Data from ChEMBL document CHEMBL4017500 (J Med Chem, 2017).
Active and inactive are the calls of the source. The calls are words filed in the database; no cut-off is given here.

Columns and labels:
[1] = molecular target: Metallo-beta-lactamase type 2 (Klebsiella pneumoniae) (UniProt C7C422); test: Inhibition of NDM1 in Klebsiella pneumoniae isolate Pd1.50 assessed as potentiation of imipenem-induced antibacterial activity by measuring imipenem MIC at 100 mg/L after 18 to 20 hrs by broth microdilution assay (reference value: 8 mg/L)
Klebsiella pneumoniae [2] = test: Effect on growth of Klebsiella pneumoniae isolate Cm1.63 at 100 mg/L after 18 to 20 hrs by broth microdilution assay
Outline: (§1)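 Mueller-Hinton broth microdilution per CLSI, triplicate. blaNDM-1 clinical isolates grown from OD600 0.1 to 0.224 (~1–2 × 10^8 CFU/mL), diluted 3 μL into 4997 μL MH, and 100 μL added to 100 μL of compound (100 mg/L) alone. Incubated 37 °C for 18–20 h, then scored for growth.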

[3] = molecular target: Macrophage metalloelastase (Homo sapiens) (UniProt P39900); test: Inhibition of human MMP12 (Phe99 to Leu271 residues) expressed in Escherichia coli at 50 to 100 uM using Mca-Pro-LeuGly-Leu-Dpa-Ala-Arg-NH2.AcOH as substrate preincubated for 30 mins followed by substrate addition measured after 20 mins by fluorescence assay relative to control
Outline: (§2)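 Human recombinant MMP-2 (1.16 U/well) or MMP-12 (0.007 U/well) in 50 mM HEPES, 10 mM CaCl2, 0.05% Brij-35, pH 7.5. Enzyme and inhibitor pre-incubated 30 min at 37 °C, then OmniMMP fluorogenic substrate (4 μM) added. Fluorescence rise followed 20 min at ex/em 320/400 nm. Activity relative to no-inhibitor wells, with 200 μM NSA as 0%. Run in triplicate.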

Klebsiella pneumoniae [4] = test: Effect on growth of Klebsiella pneumoniae isolate Pd1.50 at 100 mg/L after 18 to 20 hrs by broth microdilution assay; outline: as §1
[5] = molecular target: Macrophage metalloelastase (Homo sapiens) (UniProt P39900); test: Inhibition of human MMP12 (Phe99 to Leu271 residues) expressed in Escherichia coli at 10 uM using Mca-Pro-LeuGly-Leu-Dpa-Ala-Arg-NH2.AcOH as substrate preincubated for 30 mins followed by substrate addition measured after 20 mins by fluorescence assay relative to control; outline: as §2
Escherichia coli [6] = test: Inhibition of NDM1 in Escherichia coli isolate Ah8.74 assessed as potentiation of imipenem-induced antibacterial activity by measuring imipenem MIC at 100 mg/L after 18 to 20 hrs by broth microdilution assay (reference value: 8 mg/L)
[7] = molecular target: T1, Protein deacetylase HDAC6 (Homo sapiens) (UniProt Q9UBN7); test: Inhibition of full length human N-terminal GST-tagged HDAC6 expressed in baculovirus infected sf9 cells at 50 to 100 uM using HDAC substrate 3 preincubated for 5 mins followed by substrate addition measured after 30 mins by fluorescence assay
T1 sequence (whole entry): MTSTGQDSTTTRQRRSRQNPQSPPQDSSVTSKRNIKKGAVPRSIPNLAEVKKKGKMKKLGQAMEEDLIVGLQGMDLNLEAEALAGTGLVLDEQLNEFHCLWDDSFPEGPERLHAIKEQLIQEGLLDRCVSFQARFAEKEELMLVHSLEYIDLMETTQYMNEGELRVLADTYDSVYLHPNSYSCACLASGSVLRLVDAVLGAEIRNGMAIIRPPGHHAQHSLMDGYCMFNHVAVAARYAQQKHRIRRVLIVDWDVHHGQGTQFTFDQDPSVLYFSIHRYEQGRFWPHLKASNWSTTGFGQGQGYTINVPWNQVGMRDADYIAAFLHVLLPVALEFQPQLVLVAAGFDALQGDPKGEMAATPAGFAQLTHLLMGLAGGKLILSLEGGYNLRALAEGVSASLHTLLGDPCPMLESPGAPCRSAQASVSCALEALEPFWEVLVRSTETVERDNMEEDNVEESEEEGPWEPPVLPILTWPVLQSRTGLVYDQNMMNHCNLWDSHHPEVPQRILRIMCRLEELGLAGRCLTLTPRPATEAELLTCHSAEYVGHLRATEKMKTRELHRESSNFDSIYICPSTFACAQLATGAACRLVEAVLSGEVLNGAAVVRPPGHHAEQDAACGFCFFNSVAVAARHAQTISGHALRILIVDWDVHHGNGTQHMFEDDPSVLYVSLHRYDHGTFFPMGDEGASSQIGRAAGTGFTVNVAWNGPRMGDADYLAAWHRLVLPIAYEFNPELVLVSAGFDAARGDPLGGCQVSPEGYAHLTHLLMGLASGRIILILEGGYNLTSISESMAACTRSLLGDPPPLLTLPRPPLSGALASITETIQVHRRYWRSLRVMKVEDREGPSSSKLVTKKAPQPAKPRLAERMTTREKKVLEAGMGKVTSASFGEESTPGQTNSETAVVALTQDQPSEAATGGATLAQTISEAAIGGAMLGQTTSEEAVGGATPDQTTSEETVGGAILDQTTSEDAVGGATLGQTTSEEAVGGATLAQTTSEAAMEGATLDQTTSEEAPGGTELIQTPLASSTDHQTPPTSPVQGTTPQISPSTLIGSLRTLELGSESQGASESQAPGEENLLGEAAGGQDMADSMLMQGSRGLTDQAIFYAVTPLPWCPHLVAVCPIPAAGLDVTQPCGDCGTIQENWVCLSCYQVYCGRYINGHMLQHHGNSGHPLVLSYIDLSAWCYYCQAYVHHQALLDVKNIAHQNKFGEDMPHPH
Outline: (§3)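 Inhibitor pre-incubated 5 min, then HDAC substrate 3 (20 μM) added, 30 min at 37 °C. Developer added for 15 min at room temperature; fluorescence read at ex/em 360/460 nm. Activity relative to no-inhibitor wells, with 200 μM SAHA as 0%. Run in triplicate.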

Escherichia coli [8] = test: Inhibition of NDM1 in Escherichia coli isolate Ah8.75 assessed as potentiation of imipenem-induced antibacterial activity by measuring imipenem MIC at 100 mg/L after 18 to 20 hrs by broth microdilution assay (reference value: 16 mg/L)
Klebsiella pneumoniae [9] = test: Effect on growth of Klebsiella pneumoniae isolate Pd1.53 at 100 mg/L after 18 to 20 hrs by broth microdilution assay; outline: as §1
[10] = molecular target: Histone deacetylase 1 (Homo sapiens) (UniProt Q13547); test: Inhibition of full length human C-terminal FLAG/His-tagged HDAC1 expressed in baculovirus infected sf9 cells at 10 uM using HDAC substrate 3 preincubated for 5 mins followed by substrate addition measured after 30 mins by fluorescence assay; outline: as §3
[11] = molecular target: Metallo-beta-lactamase type 2 (Klebsiella pneumoniae) (UniProt C7C422); test: Inhibition of NDM1 in Klebsiella pneumoniae isolate Pd1.55 assessed as potentiation of imipenem-induced antibacterial activity by measuring imipenem MIC at 100 mg/L after 18 to 20 hrs by broth microdilution assay (reference value: 8 mg/L)
[12] = system: histone deacetylase 1/6 (Homo sapiens); test: Selectivity ratio of compound effect for inhibition of bacterial MBP-fused NDM1 expressed in Escherichia coli BL21(DE3) to compound effect for inhibition of human histone deacetylases HDAC-1/HDAC-6
Escherichia coli [13] = test: Effect on growth of Escherichia coli isolate Ch8.72 at 100 mg/L after 18 to 20 hrs by broth microdilution assay; outline: as §1

Chain of Metallo-beta-lactamase type 2 (Klebsiella pneumoniae) (C7C422 whole entry, the tested form may be a part): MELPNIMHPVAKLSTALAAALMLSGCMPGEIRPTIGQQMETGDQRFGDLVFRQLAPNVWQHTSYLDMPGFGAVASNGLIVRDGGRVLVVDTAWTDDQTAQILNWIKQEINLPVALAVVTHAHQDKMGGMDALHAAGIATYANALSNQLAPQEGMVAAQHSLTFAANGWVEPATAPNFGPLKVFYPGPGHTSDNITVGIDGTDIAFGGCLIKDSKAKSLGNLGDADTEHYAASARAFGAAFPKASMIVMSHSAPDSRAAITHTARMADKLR
Chain of Macrophage metalloelastase (Homo sapiens) (P39900 106-470 limits assumed): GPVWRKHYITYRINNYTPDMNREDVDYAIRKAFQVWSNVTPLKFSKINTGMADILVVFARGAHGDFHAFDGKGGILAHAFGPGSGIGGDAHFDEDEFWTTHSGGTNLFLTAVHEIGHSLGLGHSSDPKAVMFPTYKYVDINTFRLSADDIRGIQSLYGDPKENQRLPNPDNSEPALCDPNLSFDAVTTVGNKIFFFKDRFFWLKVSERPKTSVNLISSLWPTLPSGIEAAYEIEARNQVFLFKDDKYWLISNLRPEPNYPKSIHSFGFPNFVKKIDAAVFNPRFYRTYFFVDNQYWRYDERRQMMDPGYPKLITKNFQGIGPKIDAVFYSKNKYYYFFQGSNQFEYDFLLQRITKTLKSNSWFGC
Chain of Histone deacetylase 1 (Homo sapiens) (Q13547 whole entry): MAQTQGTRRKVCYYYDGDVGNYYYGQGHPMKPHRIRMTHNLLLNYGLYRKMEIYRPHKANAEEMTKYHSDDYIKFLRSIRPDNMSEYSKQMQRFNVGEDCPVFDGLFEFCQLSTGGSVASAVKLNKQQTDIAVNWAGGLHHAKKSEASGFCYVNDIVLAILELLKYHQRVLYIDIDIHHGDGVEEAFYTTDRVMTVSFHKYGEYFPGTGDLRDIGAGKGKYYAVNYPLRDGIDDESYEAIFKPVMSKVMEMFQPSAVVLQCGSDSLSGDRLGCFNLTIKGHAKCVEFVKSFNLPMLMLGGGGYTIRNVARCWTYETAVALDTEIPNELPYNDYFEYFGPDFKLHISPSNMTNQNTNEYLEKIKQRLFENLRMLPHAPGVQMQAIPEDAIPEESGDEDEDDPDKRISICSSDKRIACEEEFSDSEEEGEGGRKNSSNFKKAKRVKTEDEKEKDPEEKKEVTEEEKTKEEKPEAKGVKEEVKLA

Compound: Nc1cccc(-c2cc(C(=O)O)nc(C(=O)O)c2)c1
- MIC [1]: 0.5 µg/mL
- Activity (Klebsiella pneumoniae [2]): Non-Toxic
- inhibition [3]: < 50%
- Activity (Klebsiella pneumoniae [4]): Non-Toxic
- inhibition [5]: 48%
- MIC (Escherichia coli [6]): 0.5 µg/mL
- inhibition [7]: < 50%
- MIC (Escherichia coli [8]): 0.5 µg/mL
- Activity (Klebsiella pneumoniae [9]): Non-Toxic
- inhibition [10]: inactive
- MIC [11]: 0.5 µg/mL
- Selectivity ratio [12]: 500 to 1000
- Activity (Escherichia coli [13]): Non-Toxic
